These results are taken from ChEMBL document CHEMBL1140092, “New chimeric antimalarials with 4-aminoquinoline moiety linked to a tetraoxane skeleton” (J Med Chem, 2008).

The test system of data set [1] is Mycobacterium tuberculosis. Put plainly: Antitubercular activity against Mycobacterium tuberculosis H37Rv at 6.26 ug/ml by alamar blue assay. The class given is functional. In short, it runs like this:
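Screened against M. tuberculosis H37Rv at TAACF by Alamar blue assay at a cutoff of 6.26 µg/mL. Active was defined as >90% inhibition.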
A general note: The colour change of resazurin is a common sign of viable cells or microbes.

Data set [2] relates to Plasmodium falciparum. Briefly: Antimalarial activity against chloroquine-resistant, mefloquine-susceptible Plasmodium falciparum W2. The class given is functional, organism-based. In short, it runs like this: (§1)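 In vitro blood-stage assay with P. falciparum clones: D6 (Sierra I/UNC isolate), W2 (Indochina I isolate) and TM91C235 (Southeast Asian isolate). Activity was expressed as IC90.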

In data set [3] the test system is Mycobacterium tuberculosis. Briefly: Antitubercular activity against Mycobacterium tuberculosis H37Rv by microplate alamar blue assay. The class given is functional. In short, it runs like this: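 M. tuberculosis H37Rv was tested at TAACF by microplate Alamar blue assay (MABA). Inhibitory activity was reported as IC90.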
The subject of data set [4] is Plasmodium falciparum. Briefly: Antimalarial activity against chloroquine-sensitive Plasmodium falciparum D6. The class given is functional, organism-based. In short, it runs like this: as §1
In data set [5] the test system is Plasmodium falciparum. Briefly: Antimalarial activity against multidrug-resistant Plasmodium falciparum TM91C235. The class given is functional, organism-based. In short, it runs like this:
as §1

The test system of data set [6] is Plasmodium berghei. Briefly: Antimalarial activity against Plasmodium berghei KBG173 infected ICR mice (Mus musculus) assessed at 80 mg/kg/day peroral dose from days 3 to 5 post infection. The data set is classed as functional. Conditions: route oral. In short, it runs like this: (§2)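 Modified Thompson test in groups of five ICR mice. Mice were inoculated ip with P. berghei KBG 173-infected erythrocytes on day 0. Compound was suspended in 0.5% hydroxyethylcellulose-0.1% Tween 80 and given orally once daily on days 3-5. Blood smears were read on days 6-31. Cure was defined as alive on day 31 with no parasites in a blood film. Necropsy followed.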

Data set [7] in a line: Metabolic stability in mouse liver microsomes assessed as half life. The class given is ADME, Microsome. Background: Microsomes from liver hold many membrane-bound enzymes, among them those of drug oxidation.
Data set [8] has as its system Plasmodium berghei. Briefly: Antimalarial activity against Plasmodium berghei KBG173 infected ICR mice (Mus musculus) assessed at 20 mg/kg/day peroral dose from days 3 to 5 post infection. The class given is functional. Conditions: route oral. In short, it runs like this: as §2
The test system of another data set is Mus musculus. Briefly: Toxicity in Plasmodium berghei KBG173-infected ICR mice (Mus musculus) at 960 mg/kg, perorally for 3 days. The class given is organism-based. To be noted: in vivo, po, 72 h. Also on record: dose 960 mg/kg, route oral. In short, it runs like this: (§3)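 Orally dosed, P. berghei KBG 173-infected ICR mice in groups of five received compound suspended in 0.5% hydroxyethylcellulose-0.1% Tween 80 once daily for three consecutive days. Doses went up to 960 mg/kg. Toxicity was judged by survival and by gross lesions at necropsy.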

A short description of data set [9]: Metabolic stability in human liver microsomes assessed as half life. The data set is classed as ADME, Microsome.
Data set [10] relates to Plasmodium berghei. Put plainly: Antimalarial activity against Plasmodium berghei KBG173 infected ICR mice (Mus musculus) at 320 mg/kg/day peroral dose from day 3 post infection at day 31 by modified Thompson test. The data set is classed as functional, organism-based. In short, it runs like this: as §2
Data set [11] relates to Plasmodium berghei. Briefly: Antimalarial activity against Plasmodium berghei KBG173 infected ICR mice (Mus musculus) at 20 mg/kg/day peroral dose from day 3 post infection at day 31 by modified Thompson test. The data set is classed as functional, organism-based. In short, it runs like this:
as §2

Data set [12] deals with Plasmodium berghei. Put plainly: Antimalarial activity against Plasmodium berghei KBG173 infected ICR mice (Mus musculus) at 320 mg/kg/day peroral dose from days 3 to 5 post infection. The data set is classed as functional. To be noted: route oral. In short, it runs like this:
as §2

Data set [13] can be described thus: Toxicity in Plasmodium berghei KBG173-infected perorally dosed ICR mice (Mus musculus) assessed as maximum tolerated dose. Conditions: in vivo, po. The class given is organism-based. In short, it runs like this:
as §3

SMILES strings stand for the structures. Activity calls are given as the source filed them. Some results are limits rather than exact numbers.

By inhibition is commonly meant the drop in the measured response relative to a control, in per cent. Read a low inhibition as a weak effect. What is called IC50 is the concentration that inhibits the measured activity by half. The low end stands for higher potency, the high end for lower potency. What is called IC90 is the concentration needed for an effect of 90%. High values mean a need for much substance, low ones an effect from little substance. For the molecule `CC(=O)O[C@H]1C[C@H]2[C@@H]([C@H](OC(C)=O)C[C@@H]3CC4(CC[C@@]32C)OOC2(CCCCC2)OO4)[C@@H]2CC[C@H]([C@H](C)CCC(=O)NCCNc3ccnc4cc(Cl)ccc34)[C@@]12C`, in data set [1], the inhibition at 6.26 µg/mL was greater than 90%. In addition, the IC50 in the data set on Plasmodium falciparum [2] was 4.47 nM; in the data set with Plasmodium falciparum [4] it was 6.53 nM; with Plasmodium falciparum [5], 8.54 nM. The IC90 in the data set with Plasmodium falciparum [2] was found to be 10.7 nM; in data set [3], 400 nM; with Plasmodium falciparum [4], 10.6 nM; in the data set on Plasmodium falciparum [5], 17.2 nM.

Turning to `CC(=O)O[C@H]1C[C@H]2[C@@H]([C@H](OC(C)=O)C[C@@H]3CC4(CC[C@@]32C)OOC2(CCCCC2)OO4)[C@@H]2CC[C@H]([C@H](C)CCCNCCNc3ccnc4cc(Cl)ccc34)[C@@]12C`, the inhibition at 6.26 µg/mL in data set [1] was greater than 90%. Besides, the results for the half-maximal inhibitory concentration (IC50) in the data set with Plasmodium falciparum [2], with Plasmodium falciparum [4] and in the data set on Plasmodium falciparum [5] were 22.9 nM, 33.5 nM and 30.2 nM, respectively. The concentration for an effect of 90% (IC90) worked out at 30.3 nM in the data set on Plasmodium falciparum [2], 330 nM in [3], 103 nM with Plasmodium falciparum [4] and 160 nM in the data set with Plasmodium falciparum [5].

On to `C[C@@H]1CC[C@H]2[C@@H](C)C(=O)O[C@@H]3O[C@@]4(C)CC[C@@H]1[C@]32OO4` [ARTEMISININ], for which the half-inhibitory concentration (IC50) with Plasmodium falciparum [2] stood at 6.7 nM; in the data set on Plasmodium falciparum [4], 9 nM; in the data set with Plasmodium falciparum [5], 13 nM. The IC90 in the data set on Plasmodium falciparum [2] is 11.5 nM; in the data set on Plasmodium falciparum [4] it was 12.8 nM; in the data set on Plasmodium falciparum [5], 17.4 nM.

With `OC(c1cc(C(F)(F)F)nc2c(C(F)(F)F)cccc12)C1CCCCN1` (configuration not stated) [MEFLOQUINE], the half-maximal inhibitory concentration (IC50) in the data set with Plasmodium falciparum [2] is 5.35 nM; in the data set on Plasmodium falciparum [4], 19 nM; in the data set with Plasmodium falciparum [5], 47.5 nM. Besides, the IC90 was 18.6 nM in the data set on Plasmodium falciparum [2], 44.8 nM with Plasmodium falciparum [4] and 153 nM in the data set on Plasmodium falciparum [5].

Broadly, the half-life is the time needed for the level to fall by half in the phase considered. As usually defined, the MTD is the highest dose tested that stayed within the study's limit of toxicity. As to `O=C(NCCNc1ccnc2cc(Cl)ccc12)C1CCC2(CC1)OOC1(CCCCC1)OO2`, the Survival is 26.2 days in the data set on Plasmodium berghei [6], 14.2 days with Plasmodium berghei [8] and greater than 31 days in the data set with Plasmodium berghei [12]. Moreover, the half-life in data set [7] and in data set [9] was greater than 1 h in each case. In the data set with Mus musculus, the Activity result is recorded as “Non-toxic”. The result in the data set on Plasmodium berghei [10] was Active. The outcome with Plasmodium berghei [11] was inactive. This molecule also returned an inhibition at 6.26 µg/mL in [1] greater than 90%. Also, in [13], the maximum tolerated dose (MTD) is greater than 960 mg/kg. Also, the half-maximal inhibitory concentration (IC50) with Plasmodium falciparum [2] turned out to be 2 nM; in the data set with Plasmodium falciparum [4] it was 2.33 nM; with Plasmodium falciparum [5], 3.7 nM. For the same molecule, the concentration for an effect of 90% (IC90) amounted to 2.26 nM in the data set on Plasmodium falciparum [2], 3.75 nM in the data set with Plasmodium falciparum [4] and 7.38 nM in the data set with Plasmodium falciparum [5].

In the case of `CCN(CC)CCCC(C)Nc1ccnc2cc(Cl)ccc12` (configuration not stated) [CHLOROQUINE], the figures for the concentration for an effect of 90% (IC90) in the data set with Plasmodium falciparum [2], in the data set on Plasmodium falciparum [4] and with Plasmodium falciparum [5] were 640 nM, 15.9 nM and 264 nM, respectively.

With `Clc1ccc2c(NCCNCC3CCC4(CC3)OOC3(CCCCC3)OO4)ccnc2c1`, the Survival is 26.4 days with Plasmodium berghei [6], 15.8 days in the data set on Plasmodium berghei [8] and greater than 31 days in the data set on Plasmodium berghei [12]. In addition, the Activity result with Mus musculus was “Non-toxic”. The outcome with Plasmodium berghei [10] was Active. The outcome in the data set on Plasmodium berghei [11] was inactive. In data set [1], this molecule yielded an inhibition at 6.26 µg/mL greater than 90%. Besides, the maximum tolerated dose (MTD) in data set [13] was greater than 960 mg/kg. Also, the half-inhibitory concentration (IC50) in the data set on Plasmodium falciparum [2] is 5.76 nM; in the data set with Plasmodium falciparum [4], 9.05 nM; with Plasmodium falciparum [5] it was 9.9 nM. In addition, the IC90 was 12.4 nM in the data set on Plasmodium falciparum [2], less than 430 nM in [3], 18.2 nM in the data set with Plasmodium falciparum [4] and 18.3 nM with Plasmodium falciparum [5].
